According to PMC3201811 (Journal of inorganic biochemistry, 2011):

Assays:
Jurkat cells [1] = assay: Cytotoxicity, cell death by annexinV-PE labeling and flow cytometry, 24 h; format: cell-based, human
Procedure, shortened: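 Jurkat (clone E6.1) in RPMI 1640 with 5% FCS, L-glutamine and penicillin/streptomycin, seeded at 3×10⁵ cells/ml. Cells were exposed to a range of test compound concentrations for 24 h. Fluorescent cells were counted by flow cytometry. Values are mean ± SD of three independent experiments.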

PBMC from healthy donors = assay: Cytotoxicity, cell death by annexinV-PE labeling and flow cytometry, 24 h; format: cell-based, human; settings: 25 μM
Procedure, shortened: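 PBMC came from healthy donors, were freshly isolated by Ficoll-Paque density centrifugation and kept in complete RPMI 1640 medium. They were exposed to a range of test compound concentrations for 24 h. Positive cells were quantified by flow cytometry. Values are mean ± SD of three independent experiments.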

Jurkat-CN cells [2] = assay: PS exposure; format: cell-based, human; settings: 24 h
Procedure, shortened: (§1)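 Jurkat cells with Bak knocked down by RNA interference, and empty-vector controls (CN), were exposed to test compound for 24 h; cisplatin at 25 μM served as reference. Samples were diluted to 1 ml and read by flow cytometry.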

Jurkat-shBak cells [3] = assay: PS exposure; format: cell-based, human; settings: 24 h
Procedure, shortened: as §1

Jurkat-CN cells [4] = assay: Necrotic versus apoptotic cell death, Trypan blue staining and morphology; format: cell-based, human; settings: control Jurkat cells, 24 h
Procedure, shortened: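 Jurkat-CN (empty-vector) and Jurkat-shBak cells were treated with test compound or cisplatin for 24 h, then stained with Trypan blue. Stained cells were scored as necrotic. Unstained cells showing blebbing and/or chromatin condensation were scored as apoptotic. Values are mean ± SD of three independent experiments.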

Jurkat-shBak cells [5] = assay: Necrotic versus apoptotic cell death, Trypan blue staining and morphology; format: cell-based, human; settings: 24 h
Jurkat cells [6] = assay: Protection by antioxidants; format: cell-based, human; settings: 24 h, superoxide scavenger MnTBAP
Procedure, shortened: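 Jurkat cells were cultured for 24 h with test compound alone or together with MnTBAP (superoxide anion scavenger), glutathione or N-acetylcysteine. Collapse of mitochondrial transmembrane potential was measured at the end by flow cytometry. Values are mean ± SD of 4 independent experiments.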

Jurkat cells [7] = assay: Growing potential after removal of compounds and NAC, Trypan blue counting; format: cell-based, human; settings: 24h treatment with compound alone, viable cells 24 h and 48 h after removal
Procedure, shortened: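 Jurkat cells were treated with test compound, with or without NAC, for 24 h. They were then washed and transferred to fresh medium. Total cell number and viability were measured 24 and 48 h after removal of compound and NAC, by Trypan blue staining and counting in a Neubauer haemocytometer. Values are mean ± SD of three independent experiments.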

[8] = cited from earlier work

| Compound | IC50 (Jurkat cells [1]) [µM] | killing of cells (Jurkat cells [1]; 25 μM) [%] | dead cells (PBMC from healthy donors) [%] | cells bound annexin V-PE (Jurkat-CN cells [2]; 10 μM, control Jurkat cells) | sensitivity of Jurkat-shBak cells, in words (Jurkat-shBak cells [3]) | type of cell death (necrosis versus apoptosis) (Jurkat-CN cells [4]) | type of cell death (necrosis versus apoptosis) (Jurkat-shBak cells [5]) | protection from toxicity by MnTBAP (Jurkat cells [6]) | growing potential after transfer to fresh medium (Jurkat cells [7]) | time stable in solution [8] [h] | death of cells (Jurkat-CN cells [2]; 25 μM, Jurkat control (CN) cells) |
| --- | --- | --- | --- | --- | --- | --- | --- | --- | --- | --- | --- |
| [Au{κ^2-C,N-C6H4(PPh2=N(C6H5)-2}(P{Cp(m-C6H4-SO3Na)2} 3)Cl]PF6 [compound 3] | 16.1 | 96 | 33.5 | around 50% | almost completely resistant | necrosis and apoptosis at similar levels | both apoptotic and necrotic cell death were prevented | almost completely protected | A fraction of cells | ≤ 24 |  |
| N.N.[Cl][Pt][Cl] [cisplatin, reference compound] |  |  |  |  | completely resistant |  |  |  |  |  | around 60% |
